Measurements: ChEMBL document CHEMBL4152384, “Pyrtriazoles, a Novel Class of Store-Operated Calcium Entry Modulators: Discovery, Biological Profiling, and in Vivo Proof-of-Concept Efficacy in Acute Pancreatitis” (J Med Chem, 2018)
Activity calls are given as the source filed them. The calls are words filed in the database; no cut-off is given here.

How the values were obtained:
Mus musculus [1] = assay: Acute toxicity in CD1 mouse assessed as histological alterations in liver at 40 mg/kg, ip administered as single dose for 14 days; type: organism-based; conditions: in vivo, 336 h
Mus musculus [2] = assay: Acute toxicity in CD1 mouse assessed as histological alterations in ileum at 40 mg/kg, ip administered as single dose for 14 days; type: organism-based; conditions: in vivo, 336 h
[3] = target: Transient receptor potential cation channel subfamily V member 1 (Homo sapiens) (UniProt Q8NER1); assay: Antagonist activity at TRPV1 (unknown origin) expressed in HEK cells assessed as inhibition of capsaicin-induced calcium increase at 10 uM by fura-2-based assay; type: cell-based
Transient receptor potential cation channel subfamily V member 1 (Homo sapiens), sequence (Q8NER1 whole entry): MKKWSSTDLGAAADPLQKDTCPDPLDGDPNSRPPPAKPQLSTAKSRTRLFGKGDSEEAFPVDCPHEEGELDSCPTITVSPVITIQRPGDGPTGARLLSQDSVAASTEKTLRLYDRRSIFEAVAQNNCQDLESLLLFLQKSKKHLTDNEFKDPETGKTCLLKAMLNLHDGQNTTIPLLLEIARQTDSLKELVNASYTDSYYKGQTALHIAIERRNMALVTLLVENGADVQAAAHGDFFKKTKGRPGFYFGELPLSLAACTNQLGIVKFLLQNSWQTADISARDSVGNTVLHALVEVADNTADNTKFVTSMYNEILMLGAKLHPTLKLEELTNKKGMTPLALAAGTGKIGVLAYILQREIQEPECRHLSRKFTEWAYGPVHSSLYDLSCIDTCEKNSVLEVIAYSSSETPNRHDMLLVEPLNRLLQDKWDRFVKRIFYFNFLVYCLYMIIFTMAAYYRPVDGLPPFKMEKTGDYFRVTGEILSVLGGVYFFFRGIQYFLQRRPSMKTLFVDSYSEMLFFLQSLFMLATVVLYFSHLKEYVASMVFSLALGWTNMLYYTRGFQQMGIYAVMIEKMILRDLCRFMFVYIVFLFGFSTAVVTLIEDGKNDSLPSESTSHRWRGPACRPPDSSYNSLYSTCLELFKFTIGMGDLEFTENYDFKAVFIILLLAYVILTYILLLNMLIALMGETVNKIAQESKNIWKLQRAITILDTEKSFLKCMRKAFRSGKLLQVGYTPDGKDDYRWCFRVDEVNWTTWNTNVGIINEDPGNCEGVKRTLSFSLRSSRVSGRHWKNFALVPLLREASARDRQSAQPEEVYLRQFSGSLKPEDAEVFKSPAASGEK
In short: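 TRPV1-overexpressing Hek cells; calcium rise evoked by capsaicin (100 nM), test compounds at 10 μM; peak amplitude read out; mean ± SEM of 600 cells from 30 plates on four separate experimental days.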

[4] = Cytotoxicity against HEK cells assessed as cell viability at 10 uM by MTT assay relative to control; type: cell-based; conditions: human, read-out: Activity
In short: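 Hek cells treated 24 h with compound at 10 μM; viability determined by MTT assay.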

[5] = system: voltage-gated calcium channel (Mus musculus); assay: Antagonist activity at voltage-gated calcium channels in C57/BL6 mouse cerebellar granule cells assessed as inhibition of KCl-induced voltage dependent calcium entry at 10 uM by fura-2-based assay
[6] = system: voltage-gated calcium channel (Mus musculus); assay: as above; remark: listed apart in the source
Mus musculus [7] = assay: Acute toxicity in CD1 mouse assessed as signs of distress at 40 mg/kg, ip administered as single dose for 14 days; type: organism-based; conditions: in vivo, 336 h
[8] = Cmax in ip dosed CD1 mouse after 1 hr by LC-ESI-MS analysis; type: ADME, organism-based; design: route intraperitoneal; conditions: in vivo
Mus musculus [9] = assay: Acute toxicity in CD1 mouse assessed as histological alterations in kidney at 40 mg/kg, ip administered as single dose for 14 days; type: organism-based; conditions: in vivo, 336 h
[10] = Plasma concentration in ip dosed CD1 mouse by LC-ESI-MS analysis; type: ADME, organism-based; conditions: in vivo
[11] = Half life in ip dosed CD1 mouse by LC-ESI-MS analysis; type: ADME, organism-based; conditions: in vivo
Mus musculus [12] = assay: Acute toxicity in CD1 mouse assessed as histological alterations in stomach at 40 mg/kg, ip administered as single dose for 14 days; type: organism-based; conditions: in vivo, 336 h
Mus musculus [13] = assay: Protection against cerulein-induced pancreatitis in CD1 mouse assessed as reduction in pancreatic edema at 40 mg/kg, ip administered at 30 and 150 mins post first cerulein addition by hematoxylin and eosin staining based microscopy; type: functional, organism-based
Mus musculus [14] = assay: Acute toxicity in CD1 mouse assessed as histological alterations in heart at 40 mg/kg, ip administered as single dose for 14 days; type: organism-based; conditions: in vivo, 336 h
[15] = target: Short transient receptor potential channel 1 & 3/Stromal interaction molecule 1/Calcium release-activated calcium channel protein 1 (Homo sapiens) (UniProt Q96D31+Q13507+Q13586+P48995); assay: (§1) Modulation of TRPC1/TRPC3/STIM1/Orai1 in HEK cells assessed as induction of store-operated calcium entry by measuring residual activity at 10 uM preincubated for 30 mins followed by tBhQ-mediated Ca2+ depletion and Ca2+ re-addition to extracellular solution measured for 600 secs by Fluo-4 AM-based fluorometric assay relative to control; type: cell-based
[16] = Drug metabolism in CD1 mouse liver microsomes assessed as 1-(4-(4-(3-Carboxyphenyl)-1H-1,2,3-triazol-1-yl)phenyl)-5-(trifluoromethyl)-1H-pyrazole-4-carboxylic Acid metabolite formation at 50 uM after 60 mins by mass spectroscopic analysis; type: ADME, microsome
Mus musculus [17] = assay: Acute toxicity in CD1 mouse assessed as effect on body weight at 40 mg/kg, ip administered as single dose for 14 days; type: organism-based; conditions: in vivo, 336 h
Mus musculus [18] = assay: Acute toxicity in CD1 mouse assessed as histological alterations in lung at 40 mg/kg, ip administered as single dose for 14 days; type: organism-based; conditions: in vivo, 336 h
[19] = Clearance in ip dosed CD1 mouse by LC-ESI-MS analysis; type: ADME, organism-based; conditions: in vivo
Mus musculus [20] = assay: Acute toxicity in CD1 mouse assessed as mortality at 40 mg/kg, ip administered as single dose for 14 days; type: organism-based; conditions: in vivo, 336 h
Mus musculus [21] = assay: Protection against cerulein-induced pancreatitis in CD1 mouse assessed as reduction in neutrophil infiltration at 40 mg/kg, ip administered at 30 and 150 mins post first cerulein addition by myeloperoxidase staining based spectrophotometry; type: functional, organism-based
[22] = target: Transient receptor potential cation channel subfamily M member 8 (Homo sapiens) (UniProt Q7Z2W7); assay: Antagonist activity at TRPM8 (unknown origin) expressed in HEK cells assessed as inhibition of menthol -mediated calcium increase at 10 uM by fura-2-based assay; type: cell-based
Transient receptor potential cation channel subfamily M member 8 (Homo sapiens), sequence (Q7Z2W7 whole entry, looked up): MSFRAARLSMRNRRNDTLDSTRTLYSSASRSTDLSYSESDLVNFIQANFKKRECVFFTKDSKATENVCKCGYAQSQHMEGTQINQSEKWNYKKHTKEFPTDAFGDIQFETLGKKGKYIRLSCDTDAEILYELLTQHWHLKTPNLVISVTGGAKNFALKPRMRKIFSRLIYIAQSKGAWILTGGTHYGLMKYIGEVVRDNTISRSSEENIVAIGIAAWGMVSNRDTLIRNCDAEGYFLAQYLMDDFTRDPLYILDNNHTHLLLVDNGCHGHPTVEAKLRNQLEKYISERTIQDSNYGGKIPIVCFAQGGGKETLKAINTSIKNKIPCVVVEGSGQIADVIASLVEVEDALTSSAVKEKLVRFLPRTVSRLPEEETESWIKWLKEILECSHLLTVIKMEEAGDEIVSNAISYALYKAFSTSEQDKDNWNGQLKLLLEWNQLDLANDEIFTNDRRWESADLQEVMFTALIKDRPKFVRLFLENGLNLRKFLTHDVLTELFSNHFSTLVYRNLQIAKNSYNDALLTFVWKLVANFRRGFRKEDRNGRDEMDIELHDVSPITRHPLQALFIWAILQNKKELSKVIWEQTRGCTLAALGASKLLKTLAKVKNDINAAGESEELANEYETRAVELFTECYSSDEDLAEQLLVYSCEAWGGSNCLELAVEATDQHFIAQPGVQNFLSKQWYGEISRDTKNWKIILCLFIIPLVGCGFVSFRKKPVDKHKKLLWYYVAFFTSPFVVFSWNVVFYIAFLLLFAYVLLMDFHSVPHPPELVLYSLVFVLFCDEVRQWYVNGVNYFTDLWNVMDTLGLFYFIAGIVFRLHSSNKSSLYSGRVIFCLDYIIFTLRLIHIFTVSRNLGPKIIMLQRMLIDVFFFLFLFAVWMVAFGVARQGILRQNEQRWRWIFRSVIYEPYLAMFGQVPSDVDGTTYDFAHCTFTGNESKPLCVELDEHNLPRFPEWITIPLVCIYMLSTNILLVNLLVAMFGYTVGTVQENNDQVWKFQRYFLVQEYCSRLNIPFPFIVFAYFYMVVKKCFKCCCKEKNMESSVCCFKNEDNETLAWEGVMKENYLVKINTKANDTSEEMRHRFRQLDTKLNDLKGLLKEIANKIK
In short: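 TRPM8-overexpressing Hek cells; calcium rise evoked by menthol (100 μM), test compounds at 10 μM; peak amplitude read out; mean ± SEM of 600 cells from 30 plates on four separate experimental days.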

[23] = Drug metabolism in CD1 mouse liver microsomes assessed as ester group hydrolysis at 50 uM after 60 mins in presence of NADPH/UDPGA; type: ADME, microsome; conditions: 1 h
[24] = Metabolic stability in CD1 mouse plasma assessed as residual compound level at 50 uM after 30 mins by LC-UV analysis; type: ADME, cell-free; conditions: read-out: Stability
In short: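 Compounds incubated in mouse plasma for 30 min; percentage of residual substrate determined.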

Mus musculus [25] = assay: Acute toxicity in CD1 mouse assessed as histological alterations in brain at 40 mg/kg, ip administered as single dose for 14 days; type: organism-based; conditions: in vivo, 336 h
[26] = Drug metabolism in CD1 mouse liver microsomes assessed as ester group hydrolysis at 50 uM after 60 mins in absence of NADPH/UDPGA; type: ADME, microsome; conditions: 1 h
[27] = target: Short transient receptor potential channel 1 & 3/Stromal interaction molecule 1/Calcium release-activated calcium channel protein 1 (Homo sapiens, UniProt P48995+Q13507+Q13586+Q96D31); assay: as §1, with “activity” for “activity at 10 uM”; type: cell-based
Short transient receptor potential channel 1 & 3/Stromal interaction molecule 1/Calcium release-activated calcium channel protein 1, sequence (Q96D31 whole entry): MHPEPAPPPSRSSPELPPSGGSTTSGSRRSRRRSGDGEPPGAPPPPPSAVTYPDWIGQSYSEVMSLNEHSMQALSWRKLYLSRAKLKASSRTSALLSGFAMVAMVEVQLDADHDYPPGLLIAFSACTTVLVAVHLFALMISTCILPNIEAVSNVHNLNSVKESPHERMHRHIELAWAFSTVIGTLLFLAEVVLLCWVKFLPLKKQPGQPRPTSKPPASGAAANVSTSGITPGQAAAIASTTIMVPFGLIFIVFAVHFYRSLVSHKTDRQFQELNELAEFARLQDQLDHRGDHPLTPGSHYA
Short transient receptor potential channel 1 & 3/Stromal interaction molecule 1/Calcium release-activated calcium channel protein 1, sequence (Q13507 whole entry): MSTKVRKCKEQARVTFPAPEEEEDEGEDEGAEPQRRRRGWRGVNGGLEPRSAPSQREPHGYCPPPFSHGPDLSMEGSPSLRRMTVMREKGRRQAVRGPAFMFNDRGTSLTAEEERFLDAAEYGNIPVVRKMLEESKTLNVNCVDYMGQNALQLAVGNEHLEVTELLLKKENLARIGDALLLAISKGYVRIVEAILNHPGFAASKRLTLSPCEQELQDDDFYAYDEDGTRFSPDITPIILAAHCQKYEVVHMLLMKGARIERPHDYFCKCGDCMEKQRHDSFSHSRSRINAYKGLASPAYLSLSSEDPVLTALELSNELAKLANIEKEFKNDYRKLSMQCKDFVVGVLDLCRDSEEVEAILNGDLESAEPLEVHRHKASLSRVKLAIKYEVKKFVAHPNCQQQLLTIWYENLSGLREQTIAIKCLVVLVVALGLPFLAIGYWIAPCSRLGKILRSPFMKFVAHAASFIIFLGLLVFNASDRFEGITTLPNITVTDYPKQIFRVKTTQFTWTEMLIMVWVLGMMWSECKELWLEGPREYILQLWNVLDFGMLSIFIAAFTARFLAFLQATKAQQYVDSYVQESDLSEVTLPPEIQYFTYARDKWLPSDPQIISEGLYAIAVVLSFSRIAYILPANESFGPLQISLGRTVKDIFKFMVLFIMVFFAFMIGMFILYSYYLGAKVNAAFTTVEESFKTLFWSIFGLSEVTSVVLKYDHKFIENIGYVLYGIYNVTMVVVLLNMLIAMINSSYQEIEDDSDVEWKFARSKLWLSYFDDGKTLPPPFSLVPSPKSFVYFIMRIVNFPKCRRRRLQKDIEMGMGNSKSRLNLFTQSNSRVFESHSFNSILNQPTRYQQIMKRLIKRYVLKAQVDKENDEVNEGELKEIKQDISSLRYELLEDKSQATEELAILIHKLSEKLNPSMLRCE
Short transient receptor potential channel 1 & 3/Stromal interaction molecule 1/Calcium release-activated calcium channel protein 1, sequence (Q13586 whole entry): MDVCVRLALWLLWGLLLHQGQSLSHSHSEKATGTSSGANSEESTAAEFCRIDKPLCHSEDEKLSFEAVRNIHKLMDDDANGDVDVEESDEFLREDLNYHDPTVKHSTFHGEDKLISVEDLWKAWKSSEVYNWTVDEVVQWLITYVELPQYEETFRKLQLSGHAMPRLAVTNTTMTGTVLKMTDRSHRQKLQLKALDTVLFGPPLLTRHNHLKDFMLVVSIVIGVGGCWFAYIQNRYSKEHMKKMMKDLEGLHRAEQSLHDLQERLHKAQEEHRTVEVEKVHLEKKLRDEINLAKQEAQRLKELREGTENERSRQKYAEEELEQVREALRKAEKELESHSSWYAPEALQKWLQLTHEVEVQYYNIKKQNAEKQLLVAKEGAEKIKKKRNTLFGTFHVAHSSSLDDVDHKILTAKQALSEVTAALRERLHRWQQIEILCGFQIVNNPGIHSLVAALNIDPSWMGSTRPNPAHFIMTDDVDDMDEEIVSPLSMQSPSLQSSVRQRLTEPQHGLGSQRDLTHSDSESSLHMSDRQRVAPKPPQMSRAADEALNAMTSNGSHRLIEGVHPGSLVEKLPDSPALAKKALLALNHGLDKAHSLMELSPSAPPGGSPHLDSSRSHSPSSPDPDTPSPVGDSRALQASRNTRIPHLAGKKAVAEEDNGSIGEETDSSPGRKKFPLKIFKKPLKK
Short transient receptor potential channel 1 & 3/Stromal interaction molecule 1/Calcium release-activated calcium channel protein 1, sequence (P48995 whole entry): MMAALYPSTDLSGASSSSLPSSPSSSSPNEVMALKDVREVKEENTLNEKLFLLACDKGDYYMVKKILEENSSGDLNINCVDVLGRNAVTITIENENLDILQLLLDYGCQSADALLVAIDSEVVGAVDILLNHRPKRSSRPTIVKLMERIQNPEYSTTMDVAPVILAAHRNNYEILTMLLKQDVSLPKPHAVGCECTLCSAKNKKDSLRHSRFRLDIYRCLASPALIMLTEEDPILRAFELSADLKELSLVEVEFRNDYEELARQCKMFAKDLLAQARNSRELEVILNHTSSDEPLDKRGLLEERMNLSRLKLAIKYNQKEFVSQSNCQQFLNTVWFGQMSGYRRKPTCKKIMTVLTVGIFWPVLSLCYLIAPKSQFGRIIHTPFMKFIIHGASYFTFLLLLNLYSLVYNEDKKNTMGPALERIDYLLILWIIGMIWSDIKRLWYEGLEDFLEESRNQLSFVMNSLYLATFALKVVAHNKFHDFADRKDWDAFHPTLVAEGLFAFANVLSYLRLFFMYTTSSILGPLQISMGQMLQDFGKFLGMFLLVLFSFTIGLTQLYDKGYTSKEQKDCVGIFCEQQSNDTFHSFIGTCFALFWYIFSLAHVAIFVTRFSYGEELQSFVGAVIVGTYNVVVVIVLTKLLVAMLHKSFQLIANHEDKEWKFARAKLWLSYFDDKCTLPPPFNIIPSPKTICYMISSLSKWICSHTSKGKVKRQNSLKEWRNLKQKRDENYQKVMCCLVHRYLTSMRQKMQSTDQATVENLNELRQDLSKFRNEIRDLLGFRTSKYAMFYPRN

[28] = Metabolic stability in CD1 mouse liver S9 fraction assessed as residual compound level at 50 uM after 1 hr; type: ADME, subcellular; conditions: read-out: Stability
In short: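 Hydrolytic stability measured in mouse liver S9 fraction; residual substrate quantified after 1 h incubation.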

[29] = Drug metabolism in CD1 mouse liver microsomes assessed as 3-(1-(4-(4-((Pentan-2-yloxy)carbonyl)-5-(trifluoromethyl)-1H-pyrazol-1-yl)-phenyl)-1H-1,2,3-triazol-4-yl)benzoic Acid metabolite formation at 50 uM after 60 mins by mass spectroscopic analysis; type: ADME, microsome
Mus musculus [30] = assay: Protection against cerulein-induced pancreatitis in CD1 mouse assessed as reduction in pancreatic inflammation at 40 mg/kg, ip administered at 30 and 150 mins post first cerulein addition by hematoxylin and eosin staining based microscopy; type: functional, organism-based
Mus musculus [31] = assay: Volume of distribution in ip dosed CD1 mouse by LC-ESI-MS analysis; type: ADME, organism-based; conditions: in vivo

Q: Which results are given for `CCCC(C)OC(=O)c1cnn(-c2ccc(-n3cc(-c4cccc(C(=O)O)c4)nn3)cc2)c1C(F)(F)F` (stereo unspecified)?
A: Activity (Mus musculus [1]): Non-Toxic; Activity (Mus musculus [2]): Non-Toxic; inhibition [3]: inactive; viability at 10 µM [4]: 93.6%; inhibition [5]: inactive; inhibition [6]: inactive; Activity (Mus musculus [7]): Non-Toxic; Cmax [8]: 640 ng/mL; Activity (Mus musculus [9]): Non-Toxic; concentration [10]: 1200 nM; half-life [11]: 1.3 h; Activity (Mus musculus [12]): Non-Toxic; Activity (Mus musculus [13]): Active; Activity (Mus musculus [14]): Non-Toxic; Activity [15]: 17.5%; Drug metabolism [16]: Metabolite_Notdetected; Activity (Mus musculus [17]): Non-Toxic; Activity (Mus musculus [18]): Non-Toxic; CL/F [19]: 283 mL/min/kg; Activity (Mus musculus [20]): Non-Toxic; Activity (Mus musculus [21]): Active; inhibition [22]: inactive; Drug metabolism [23]: Metabolite_Detected; remaining at 0.5 h, 50 µM [24]: 97.8%; Activity (Mus musculus [25]): Non-Toxic; Drug metabolism [26]: Metabolite_Detected; IC50 [27]: 4.4 µM; remaining at 1 h, 50 µM [28]: 73.7%; Drug metabolism [29]: Metabolite_Detected; Activity (Mus musculus [30]): Active; Vd (Mus musculus [31]): 32 L/kg
